Data: ChEMBL document CHEMBL1148641, “Design and synthesis of novel sulfonamide-containing bradykinin hB2 receptor antagonists. 1. Synthesis and SAR of alpha,alpha-dimethylglycine sulfonamides” (J Med Chem, 2006)

What was measured:
B2 bradykinin receptor [1] = target: T1, B2 bradykinin receptor (Homo sapiens, UniProt P30411); experiment: Displacement of [3H]BK from human B2 receptor transfected in CHO cells; format: cell-based
T1 sequence (P30411 whole entry): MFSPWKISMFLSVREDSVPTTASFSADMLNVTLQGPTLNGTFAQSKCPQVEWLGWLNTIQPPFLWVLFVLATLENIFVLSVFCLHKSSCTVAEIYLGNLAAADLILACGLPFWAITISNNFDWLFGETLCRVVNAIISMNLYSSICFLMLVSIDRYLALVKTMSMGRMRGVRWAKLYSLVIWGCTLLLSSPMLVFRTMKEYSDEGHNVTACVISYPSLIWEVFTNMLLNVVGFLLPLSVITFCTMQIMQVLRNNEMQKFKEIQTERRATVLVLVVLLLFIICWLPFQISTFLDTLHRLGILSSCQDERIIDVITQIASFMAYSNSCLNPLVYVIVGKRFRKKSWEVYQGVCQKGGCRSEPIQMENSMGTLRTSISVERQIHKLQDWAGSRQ
Method in brief: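 Membranes from stably transfected CHO cells (100-150 µg/mL) incubated 60 min at room temperature with [³H]BK at 0.1-0.2 nM in TES buffer pH 7.4 with 1,10-phenanthroline, bacitracin and BSA, 1% DMSO final. Competitor 1 pM-10 µM; nonspecific binding with 1 µM BK. Filtration, scintillation counting; IC50 converted to pKi by Cheng-Prusoff.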

B2 bradykinin receptor [2] = target: T1, B2 bradykinin receptor; experiment: Activity at human B2 receptor transfected in CHO cells assessed as ability to antagonize BK-induced inositol-phosphate accumulation; format: functional, cell-based; details: read-out: pA2 (converted)
Method in brief: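 Stably transfected CHO cells (1.8 × 10⁵/well) grown overnight at 37 °C, then labeled 24 h with [³H]myo-inositol (1 µCi/well). Antagonist preincubation 20 min at a nanomolar concentration, then BK 1 × 10^-11 to 1 × 10^-5 M for 40 min at 37 °C in LiCl-containing buffer, pH 7.4. IP1 radioactivity by liquid scintillation; pA₂ from EC50 concentration-ratios of sigmoidal fits.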

Cavia porcellus [3] = experiment: Inhibition of BK-induced bronchoconstriction in guinea pig intratracheally administered at 300 nmol/kg for 210 min; format: functional; details: inhaled or nasal, 3.5 h
Method in brief: (§1)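 Anesthetized guinea pigs given compound intratracheally at 300 nmol/kg. BK-induced bronchoconstriction and BK-induced hypotension followed over time after dosing.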

Cavia porcellus [4] = experiment: Reduction in hypotensive effect in guinea pig intratracheally administered at 300 nmol/kg for 60 min; format: functional; parameters: scale not given: the % may be the effect or the level left; method in brief: as §1

| Structure (SMILES) | Ki (B2 bradykinin receptor [1]) [nM] | Kb (B2 bradykinin receptor [2]) [nM] | further results |
| --- | --- | --- | --- |
| Cc1ccc2cccc(OCc3c(Cl)ccc(S(=O)(=O)NC(C)(C)C(=O)NCCCNCc4ccc(S(C)(=O)=O)cc4)c3Cl)c2n1 | 79.4 | – | – |
| Cc1cc(C)c2cccc(OCc3c(Cl)ccc(S(=O)(=O)NC(C)(C)C(=O)N4CCN(C(=O)C[C@@H](N)CCCN(C)C)CC4)c3Cl)c2n1 | 0.631 | 2.51 | – |
| Cc1ccc2cccc(OCc3c(Cl)ccc(S(=O)(=O)NC(C)(C)C(=O)N4CCN(C(=N)NCCCCCCN)CC4)c3Cl)c2n1 | 1 | 7.94 | – |
| Cc1ccc2cccc(OCc3c(Cl)ccc(S(=O)(=O)NC(C)(C)C(=O)N4CCN(C(=O)C[C@@H](N)CCCCN=C(N)N)CC4)c3Cl)c2n1 | 1.26 | 7.94 | – |
| Cc1ccc2cccc(OCc3c(Cl)ccc(S(=O)(=O)NC(C)(C)C(=O)N4CCN(C(=O)[C@@H](N)CCCCN(C)C)CC4)c3Cl)c2n1 | 2 | 11.2 | – |
| Cc1ccc2cccc(OCc3c(Cl)ccc(S(=O)(=O)NC(C)(C)C(=O)NCCN)c3Cl)c2n1 | 100 | – | – |
| Cc1ccc2cccc(OCc3c(Cl)ccc(S(=O)(=O)NC(C)(C)C(=O)NCCCN(C)C)c3Cl)c2n1 | 200 | – | – |
| Cc1cc(C)c2cccc(OCc3c(Cl)ccc(S(=O)(=O)N4CCC[C@@H]4C(=O)NCCCNC(=O)c4ccc(C(=N)N)cc4)c3Cl)c2n1 | 0.794 | – | – |
| Cc1cc(C)c2cccc(OCc3c(Cl)ccc(S(=O)(=O)NC(C)(C)C(=O)NCCCN)c3Cl)c2n1 | 25.1 | – | – |
| Cc1ccc2cccc(OCc3c(Cl)ccc(S(=O)(=O)NC(C)(C)C(=O)NCCCNCc4ccc(N(C)C)cc4)c3Cl)c2n1 | 158 | – | – |
| Cc1ccc2cccc(OCc3c(Cl)ccc(S(=O)(=O)NC(C)(C)C(=O)NCCCN4CCOCC4)c3Cl)c2n1 | 631 | – | – |
| Cc1ccc2cccc(OCc3c(Cl)ccc(S(=O)(=O)NC(C)(C)C(=O)NCCCNCc4ccoc4)c3Cl)c2n1 | 316 | – | – |
| Cc1ccc2cccc(OCc3c(Cl)ccc(S(=O)(=O)NC(C)(C)C(=O)N4CCN(CCCCCCN)CC4)c3Cl)c2n1 | 2.51 | 20 | – |
| COCCNC(=O)C(C)(C)NS(=O)(=O)c1ccc(Cl)c(COc2cccc3ccc(C)nc23)c1Cl | 7940 | – | – |
| Cc1ccc2cccc(OCc3c(Cl)ccc(S(=O)(=O)NC(C)(C)C(=O)NCCCN4CCN(C)CC4)c3Cl)c2n1 | 251 | – | – |
| Cc1ccc2cccc(OCc3c(Cl)ccc(S(=O)(=O)NC(C)(C)C(=O)N4CCCNCCC4)c3Cl)c2n1 | 100 | – | – |
| Cc1ccc2cccc(OCc3c(Cl)ccc(S(=O)(=O)NC(C)(C)C(=O)N4CCN(C(=N)NCCCN)CC4)c3Cl)c2n1 | 1.58 | 11 | – |
| Cc1ccc2cccc(OCc3c(Cl)ccc(S(=O)(=O)NC(C)(C)C(=O)N4CCN(CCCCCCN=C(N)N)CC4)c3Cl)c2n1 | 1.58 | 7.94 | – |
| Cc1ccc2cccc(OCc3c(Cl)ccc(S(=O)(=O)NC(C)(C)C(=O)N4CCN(C(=O)CN5CCNCC5)CC4)c3Cl)c2n1 | 3.98 | 25.1 | – |

| Structure (SMILES) | Ki (B2 bradykinin receptor [1]) [nM] | Kb (B2 bradykinin receptor [2]) [nM] | further results |
| --- | --- | --- | --- |
| COCCCNC(=O)C(C)(C)NS(=O)(=O)c1ccc(Cl)c(COc2cccc3ccc(C)nc23)c1Cl | 398 | – | – |
| Cc1ccc2cccc(OCc3c(Cl)ccc(S(=O)(=O)NC(C)(C)C(=O)NCCCN=C(N)N)c3Cl)c2n1 | 39.8 | – | – |
| Cc1ccc2cccc(OCc3c(Cl)ccc(S(=O)(=O)NC(C)(C)C(=O)NC4CCNCC4)c3Cl)c2n1 | 79.4 | – | – |
| Cc1ccc2cccc(OCc3c(Cl)ccc(S(=O)(=O)NC(C)(C)C(=O)NCCN=C(N)N)c3Cl)c2n1 | 20 | – | – |
| Cc1ccc2cccc(OCc3c(Cl)ccc(S(=O)(=O)NC(C)(C)C(=O)Nc4ccccc4)c3Cl)c2n1 | 7940 | – | – |
| Cc1ccc2cccc(OCc3c(Cl)ccc(S(=O)(=O)NC(C)(C)C(=O)NCCCNC(=O)c4ccc(C(=N)N)cc4)c3Cl)c2n1 | 20 | – | – |
| COc1ccc(CNCCCNC(=O)C(C)(C)NS(=O)(=O)c2ccc(Cl)c(COc3cccc4ccc(C)nc34)c2Cl)cc1 | 200 | – | – |
| Cc1ccc2cccc(OCc3c(Cl)ccc(S(=O)(=O)NC(C)(C)C(=O)NCCCNCc4ccc(F)cc4)c3Cl)c2n1 | 398 | – | – |
| Cc1ccc2cccc(OCc3c(Cl)ccc(S(=O)(=O)NC(C)(C)C(=O)NCCCc4ccccc4)c3Cl)c2n1 | > 10000 | – | – |
| Cc1ccc2cccc(OCc3c(Cl)ccc(S(=O)(=O)NC(C)(C)C(=O)NCCCNCc4ccc(C(N)=O)cc4)c3Cl)c2n1 | 126 | – | – |
| Cc1cc(C)c2cccc(OCc3c(Cl)ccc(S(=O)(=O)NC(C)(C)C(=O)N4CCN(C(=O)C[C@@H](N)CCCCN(C)C)CC4)c3Cl)c2n1 | 0.501 | 2.51 | – |
| Cc1ccc2cccc(OCc3c(Cl)ccc(S(=O)(=O)NC(C)(C)C(=O)NCCc4ccccc4)c3Cl)c2n1 | > 10000 | – | – |
| Cc1ccc2cccc(OCc3c(Cl)ccc(S(=O)(=O)NC(C)(C)C(=O)N4CCN(CCN=C(N)N)CC4)c3Cl)c2n1 | 10 | 39.8 | – |
| Cc1ccc(CNCCCNC(=O)C(C)(C)NS(=O)(=O)c2ccc(Cl)c(COc3cccc4ccc(C)nc34)c2Cl)cc1 | 200 | – | – |
| CC(=O)N[C@@H](CCCCN(C)C)C(=O)N1CCN(C(=O)C(C)(C)NS(=O)(=O)c2ccc(Cl)c(COc3cccc4ccc(C)nc34)c2Cl)CC1 | 10 | 20 | – |
| Cc1ccc2cccc(OCc3c(Cl)ccc(S(=O)(=O)NC(C)(C)C(=O)N4CCN(C(=N)N)CC4)c3Cl)c2n1 | 3.98 | 39.8 | – |
| Cc1ccc2cccc(OCc3c(Cl)ccc(S(=O)(=O)NC(C)(C)C(=O)N=C(N)N)c3Cl)c2n1 | 63.1 | – | – |
| Cc1ccc2cccc(OCc3c(Cl)ccc(S(=O)(=O)NC(C)(C)C(=O)NCCN4CCCCC4)c3Cl)c2n1 | 316 | – | – |
| Cc1ccc2cccc(OCc3c(Cl)ccc(S(=O)(=O)NC(C)(C)C(=O)N4CCN(C(=O)[C@@H](N)CCCN(C)C)CC4)c3Cl)c2n1 | 0.398 | 25.1 | – |

| Structure (SMILES) | Ki (B2 bradykinin receptor [1]) [nM] | Kb (B2 bradykinin receptor [2]) [nM] | further results |
| --- | --- | --- | --- |
| Cc1cc(C)c2cccc(OCc3c(Cl)ccc(S(=O)(=O)NC(C)(C)C(=O)N4CCN(C(=N)NCCCN)CC4)c3Cl)c2n1 | 1 | 2.51 | – |
| Cc1ccc2cccc(OCc3c(Cl)ccc(S(=O)(=O)NC(C)(C)C(=O)N4CCCNCC4)c3Cl)c2n1 | 25.1 | – | – |
| Cc1ccc2cccc(OCc3c(Cl)ccc(S(=O)(=O)NC(C)(C)C(=O)NCc4ccccc4)c3Cl)c2n1 | > 10000 | – | – |
| Cc1ccc2cccc(OCc3c(Cl)ccc(S(=O)(=O)NC(C)(C)C(=O)N4CCN(C(=O)C[C@@H](N)CCCCN(C)C)CC4)c3Cl)c2n1 | 0.631 | 39.8 | – |
| Cc1ccc2cccc(OCc3c(Cl)ccc(S(=O)(=O)NC(C)(C)C(=O)NCCCNCc4ccccn4)c3Cl)c2n1 | 39.8 | – | – |
| Cc1ccc2cccc(OCc3c(Cl)ccc(S(=O)(=O)NC(C)(C)C(=O)NCCCCN)c3Cl)c2n1 | 200 | – | – |
| Cc1ccc2cccc(OCc3c(Cl)ccc(S(=O)(=O)NC(C)(C)C(=O)NCCCNCc4ccc(Cl)cc4)c3Cl)c2n1 | 794 | – | – |
| Cc1ccc2cccc(OCc3c(Cl)ccc(S(=O)(=O)NC(C)(C)C(=O)NCCCNCc4ccccc4)c3Cl)c2n1 | 200 | – | – |
| Cc1ccc2cccc(OCc3c(Cl)ccc(S(=O)(=O)NC(C)(C)C(=O)NCCN4CCOCC4)c3Cl)c2n1 | 2510 | – | – |
| Cc1cc(C)c2cccc(OCc3c(Cl)ccc(S(=O)(=O)NC(C)(C)C(=O)NCCCNc4ccc(C(=N)N)cc4)c3Cl)c2n1 | 7.94 | – | – |
| Cc1ccc2cccc(OCc3c(Cl)ccc(S(=O)(=O)NC(C)(C)C(=O)NCCCNCc4ccc(O)cc4)c3Cl)c2n1 | 79.4 | – | – |
| Cc1ccc2cccc(OCc3c(Cl)ccc(S(=O)(=O)NC(C)(C)C(=O)NCC4CCNCC4)c3Cl)c2n1 | 158 | – | – |
| Cc1cc(C)c2cccc(OCc3c(Cl)ccc(S(=O)(=O)NC(C)(C)C(=O)N4CCN(C(=O)[C@@H](N)CCCN(C)C)CC4)c3Cl)c2n1 | 0.398 | 0.794 | inhibition in vivo at 0.3 µmol/kg (Cavia porcellus [3]): 80%; Activity (Cavia porcellus [4]): 30% |
| Cc1ccc2cccc(OCc3c(Cl)ccc(S(=O)(=O)NC(C)(C)C(=O)NCCCN)c3Cl)c2n1 | 158 | – | – |
| Cc1cc(C)c2cccc(OCc3c(Cl)ccc(S(=O)(=O)NC(C)(C)C(=O)N4CCN(C(=O)[C@@H](N)CCCCN(C)C)CC4)c3Cl)c2n1 | – | 3.16 | – |
| Cc1ccc2cccc(OCc3c(Cl)ccc(S(=O)(=O)NC(C)(C)C(=O)N4CCN(C(=O)C[C@@H](N)CCCN(C)C)CC4)c3Cl)c2n1 | 0.794 | 39.8 | – |
| Cc1ccc2cccc(OCc3c(Cl)ccc(S(=O)(=O)NC(C)(C)C(=O)NCCCNCc4c[nH]cn4)c3Cl)c2n1 | 158 | – | – |
| Cc1ccc2cccc(OCc3c(Cl)ccc(S(=O)(=O)NC(C)(C)C(=O)N4CCNCC4)c3Cl)c2n1 | 25.1 | – | – |
